Rows were chosen to be rich in hits. Some 2.9% of all compounds tested hit in one or more screens of this group.
Env fusion inh – inhibitors of HIV-1 Env-driven cell-cell fusion, primary screen, HeLa-JRFL effector, CEM21 target cells, luciferase | inhibition, % at 12.3 µM | 360,000 compounds, 1.1% hits;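 active = mean replicate inhibition score of at least 50 and every replicate individually at or above 50; inconclusive = only one of the two criteria met; inactive = mean below 50 and not all replicates reaching 50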;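 note: 0% = plate neutral controls and 100% = maraviroc near 300 nM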
GSIS activator – GLuc luminescence reporter in INS-1E cells, primary screen for activators of glucose-dependent secretion of insulin | INS-1E GLuc reporter insulin secretion, 2-3 h | activation, % at 16.6 µM | 370,000 compounds, 0.61% hits | AID 743287, 2014;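 active = lowest replicate activation of at least 40%, so every replicate reaches that level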;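 note: 0% = median of neutral control wells and 100% = median of IBMX positive control wells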
dFosB act – activators of delta FosB homodimer, primary screen, biochemical, fluorescence polarization, TAMRA-CDK5 oligo, single point. purified delta FosB; percent of positive-control signal above neutral wells. activation, % at 25 µM. 340,000 compounds, 0.99% hits. AID 493131, 2011;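 active = mean activation above about 17%, with every replicate also reaching it, limit read from the data, passing the limit was not always enough; inconclusive = only one of the two conditions met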
PAX8 reporter – inhibitors of PAX8-driven TPO luciferase reporter, primary screen, RMG-I cells, single concentration. AID 652154, 2013. SteadyGlo, 24 h. 360,000 compounds, 1.2% hits. inhibition, % at 12.6 µM;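 active = mean replicate inhibition at least 60% with every replicate also reaching 60%; inconclusive = only one of the two criteria is met; inactive = mean below 60% and not all replicates reaching 60%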;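 note: luciferase light reporting Pax8 driven TPO promoter activity; plate controls were median of neutral control wells for no effect and mitoxantrone controls for full effect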
Cneo AK release – Cryptococcus neoformans cell lysis inducers, primary screen, AK release luminescence, single concentration; C. neoformans lysis, adenylate kinase release luminescence, 4 h; normalised: neutral wells 0, clomiphene wells 100; lysis activity, % at 15 µM; 360,000 compounds, 0.2% hits; AID 651654, 2012;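 active = mean lysis activity across replicates of at least 80%, whatever share of replicates individually reach that level; inactive = mean lysis activity below 80%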
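Assay system: Cryptococcus neoformans yeast cells / Dosing: single-point compound dose / Timing: 4 h at 37 °C static, read 1 h later / Measured by: luminescence of released adenylate kinase using an AK detection reagent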
CDK5 p35 inh – inhibitors of human CDK5/p35 kinase, primary screen, biochemical, single concentration; inhibition, % at 10 µM; Recombinant CDK5/p35, ADP-Glo luminescence, 60 min; AID 488839, 2010; Cyclin-dependent kinase 5 (Homo sapiens) + Cyclin-dependent kinase 5 activator 1 (Homo …; 330,000 compounds, 0.01% hits;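 active = highest replicate inhibition of at least 50% and at least 75% of replicates reaching 50%; inconclusive = only one of the two criteria met; inactive = both criteria failed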;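 note: plate controls were DMSO neutral control for no effect and GW8510 at 10 µM for full effect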
Target sequence (Q00535 whole entry, looked up): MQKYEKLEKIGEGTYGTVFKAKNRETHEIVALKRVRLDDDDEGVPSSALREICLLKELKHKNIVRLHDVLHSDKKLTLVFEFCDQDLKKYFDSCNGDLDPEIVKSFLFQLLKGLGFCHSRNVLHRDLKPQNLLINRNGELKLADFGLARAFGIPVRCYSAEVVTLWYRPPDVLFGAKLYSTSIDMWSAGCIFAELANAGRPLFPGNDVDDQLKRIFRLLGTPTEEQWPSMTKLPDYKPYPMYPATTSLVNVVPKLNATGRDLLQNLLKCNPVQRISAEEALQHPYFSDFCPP
Target sequence (Q15078 whole entry, looked up): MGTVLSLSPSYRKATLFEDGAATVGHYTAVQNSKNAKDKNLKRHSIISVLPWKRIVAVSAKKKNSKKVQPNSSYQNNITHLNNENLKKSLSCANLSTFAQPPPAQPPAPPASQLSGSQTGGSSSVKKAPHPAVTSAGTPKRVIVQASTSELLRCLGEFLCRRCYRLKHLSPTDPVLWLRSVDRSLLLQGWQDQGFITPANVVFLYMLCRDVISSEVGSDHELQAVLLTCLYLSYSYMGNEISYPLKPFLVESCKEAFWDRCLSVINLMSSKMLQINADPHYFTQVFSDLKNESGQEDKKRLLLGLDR
* hit, by the source's call; u = inconclusive; x = no result shown; ! = a repeat was not active; [ ] = remark or other dose.

SMILES	Env fusion inh	GSIS activator	dFosB act	PAX8 reporter	Cneo AK release	CDK5 p35 inh
Cc1ccc(-c2ccc3c(c2)O[C@@H](CN(C)Cc2cccc(C(=O)O)c2)[C@H](C)CN([C@H](C)CO)S3(=O)=O)cc1	0[16.7 µM]	-7	x	x	0	x
O=C(C[C@H]1C[C@H]2c3cc(NC(=O)c4cccnc4)ccc3O[C@H]2[C@H](CO)O1)NCc1cccnc1	-2[16.7 µM]	12	x	-5	1	x
CC1(Cc2ccc(OC(F)(F)F)cc2)C(=O)Nc2ccc(S(=O)(=O)NC3CCCCC3)cc21 (stereo not given)	9	-48	x	90*	0	x
COc1ccc(C(=O)NNC(=O)CSc2nnc(COc3ccccc3OC)n2C)cc1	7	41*	-1	0	-1	1
CCC(C)(C)c1ccc(OCCCC[n+]2ccccc2)c(C(C)(C)CC)c1	77*	-22	0	88*	x	1
CCN(CC(=O)Nc1ccc(NC(C)=O)cc1)C(=O)C1(c2ccc(Cl)cc2)CCC1	-47	x	x	79*	0	x
CCCCCCCCSc1nnc(/N=C/N(C)C)s1	5	-3	-8	16	x	0
COC(=O)[C@]1(Cc2ccccc2)N[C@H](CN(C)S(=O)(=O)c2ccc(C(F)(F)F)cc2)[C@@H]2C(=O)N(Cc3ccccc3)C(=O)[C@@H]21	69*	21	6	28	2	0
Cc1ccc(NC(=O)c2ccc([N+](=O)[O-])s2)cc1S(=O)(=O)N1CCOCC1	2	-2	-5	101*	-1	0
CC(C)Cc1ccc(C(C)C(N)=NCCc2ccccc2)cc1 (stereo not given)	76*	-27	9	13	1	2
OC1(c2ccc(OC(F)F)cc2)CSC(=Nc2cccnc2)N1C1CC1 (stereo not given)	75*	x	-9	7	-2	1
CN(C)C(=O)c1ccc(-c2ccccc2[C@@H]2[C@@H](C#N)N(C(=O)C3CCCCC3)[C@H]2CO)cc1	x	-10	x	4	x	x
COc1ccc(S(=O)(=O)Nc2ccc3c(c2)C(=O)N([C@@H](C)CO)C[C@H](C)[C@H](CN(C)C(=O)NC(C)C)OCCCC[C@@H](C)O3)cc1	68*[16.7 µM]	-14	x	-26	0	x
C[C@@H](NC(=O)C[C@H]1C[C@@H]2c3cc(NC(=O)c4ccc5c(c4)OCO5)ccc3O[C@@H]2[C@H](CO)O1)c1ccccc1	-8[16.7 µM]	-28	x	-6	x	x
O=S(=O)(NCc1ccc2c(c1)OCO2)c1ccc(F)cc1	-39	8	6	-15	-2	1
COc1ccc(-c2ccc3c(c2)[C@H]2[C@H](CCN2S(=O)(=O)c2ccccc2F)[C@@H](CO)N3)cc1	x	x	x	u	13	x
CC(=O)c1ccc(NC(=O)Nc2ccc([N+](=O)[O-])cc2)cc1	11	9	0	16	x	0
O=C(C1CCC1)N1[C@@H](CO)[C@@H](c2ccccc2)C12CN(Cc1cccc(Cl)c1)C2	26[16.7 µM]	0	x	7	x	x
C[C@@H]1CCCCO[C@H](CN(C)C(=O)CCC(F)(F)F)[C@H](C)CN([C@H](C)CO)C(=O)c2cc(NC(=O)CCC(F)(F)F)ccc2O1	87*[16.7 µM]	-6	x	-3	57	x
CCOC(=O)c1ccc(NC2c3ncccc3C(=O)N2Cc2ccc(F)cc2)cc1 (stereo not given)	93*	-9	-15	x	1	-4
C[C@@H]1CCCCO[C@@H](CN(C)C(=O)Nc2ccc(C(F)(F)F)cc2)[C@H](C)CN([C@H](C)CO)C(=O)c2cc(NS(=O)(=O)c3cccs3)ccc2O1	5[16.7 µM]	-5	x	85*	2	x
COCC#Cc1cnc2c(c1)C(=O)N([C@@H](C)CO)C[C@H](C)[C@H](CN(C)C(=O)Nc1ccccc1F)O2	-18[16.7 µM]	3	x	x	0	x
Nc1nc(N)c(C=Nc2ccc(Br)cc2)c(Nc2ccc(Br)cc2)n1	0	40	108*	-16	1	1
CN1C(=O)c2cc(NC(=O)c3cccc(Cl)c3)ccc2OC[C@@H]2O[C@@H](CC(=O)NC3CCCCC3)CC[C@H]21	6[16.7 µM]	2	x	22	1	x
C[C@H]1CN([C@@H](C)CO)C(=O)c2cc(C3=CCCCC3)cnc2O[C@H]1CN(C)C(=O)Nc1ccc(F)cc1	-10[16.7 µM]	-30	x	3	-3	x
SMILES	Env fusion inh	GSIS activator	dFosB act	PAX8 reporter	Cneo AK release	CDK5 p35 inh
O=C(C[C@@H]1CC[C@H](NC(=O)c2cccc(F)c2)[C@@H](CO)O1)NCCN1CCCC1	-11[16.7 µM]	3	x	16	67	x
C[C@H]1CN([C@@H](C)CO)S(=O)(=O)c2ccc(-c3ccc(C#N)cc3)cc2O[C@@H]1CN(C)Cc1cccc(F)c1	3[16.7 µM]	-7	x	76*	-3	x
COc1cccc(S(=O)(=O)N[C@H]2CC[C@H](CC(=O)NCc3ccncc3)O[C@@H]2CO)c1	66*[16.7 µM]	-6	x	-8	28	x
COc1cc2cnc(CCCC#N)cc2cc1OC	-67	x	-8	-17	-1	-4
Cc1noc(C)c1NC(=O)N[C@@H]1CC[C@H](CCNC(=O)C2CCOCC2)O[C@@H]1CO	0[16.7 µM]	36	x	-8	32	x
Cn1cnc(S(=O)(=O)N2CCCCN3[C@H](C2)[C@H](c2ccc(C#CC4CC4)cc2)[C@@H]3CO)c1	x	x	x	-12	0	x
Cc1cc(C)c(S(=O)(=O)N2CCN=C2c2ccccc2)cc1C	82*	x	-3	x	1	-1
CN1c2ccccc2C(C)(C)C12C=Cc1cc(O)ccc1O2 (stereo not given)	x	-21	-3	x	1	0
COC(=O)C1=C(C)N(Cc2ccc(C(F)(F)F)cc2)C(=NCc2ccccc2C(F)(F)F)NC1c1ccc(Cl)cc1 (stereo not given)	-40	49*	x	1	x	x
Cc1noc(C)c1NC(=O)N(C)C[C@H]1Oc2ccc(NC(=O)NC(C)C)cc2CC(=O)N([C@H](C)CO)C[C@@H]1C	18[16.7 µM]	18	x	-33	2	x
CCOC(=O)c1sc(NC(=O)c2ccc(Cl)s2)cc1C	-52	-7	-4	-210	6	1
COc1ccc([N+](=O)[O-])cc1NC(=O)C(C)Sc1ccccc1 (stereo not given)	18	5	0	-1	x	-1

Screens (PubChem BioAssay)
